Source: PubChem (several laboratories)
HSF1 inhib: HSF1 inhibitors in luciferase reporter cells, primary screen, cell-based, NIH3T3, luminescence; NIH3T3-HGL HSE-luciferase, MG132-induced, luminescence 8 h; active compounds read low; activity change, negative = inhibition, % at 7.5 µM (by protocol); 300,000 compounds, 0.77% hits; AID 2098, 2009;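 active means more than half of replicate wells show activity change below -50%, luminescence cut by over half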;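 further: luciferase reports HSF-1 transcriptional activity via heat shock element; 0% = median of DMSO wells and -100% = zero luminescence signal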
Hsp70 act: Hsp70 transcriptional activators, primary screen, cell-based, HeLa, Hsp70 promoter luciferase, luminescence, 10 µM; HeLa Hsp70 promoter luciferase reporter; scaled: vehicle 0, proteasome-inhibitor control 100%; activation, % at 10 µM; 200,000 compounds, 0.04% hits;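 active means activation above the mean across all tested compounds plus 3 SD, cutoff set per campaign, cut at about 5.5% in these data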;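 further: 100% = MG132 at 30 µM as the positive control and 0% = DMSO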
Mdm2 ligase inh: MDM2-luciferase reporter signal enhancers, primary screen, MDM2 E3 ligase inhibitor project, cell-based, luminescence, 1536-well. 210,000 compounds, 0.11% hits. signal enhancement, % at 5 µM. E3 ubiquitin-protein ligase Mdm2 (Homo sapiens), Q00987. cell-based MDM2 ubiquitination luciferase reporter, 2 h; 0 = plate control, 100 = twice control, blank-subtracted. AID 1230, 2008;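 active means signal enhancement of 30% or more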;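 further: luminescence tracks abundance of the self-degrading MDM2-luciferase fusion protein; higher signal means inhibition of MDM2 E3 ligase activity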
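Assay system: stable mammalian line carrying autodegrading MDM2–luciferase fusion reporter; Input: 2000 cells in each well; Compound dosing: single-point 5 µM; Schedule: 2 h compound exposure at 37 °C; Signal: SteadyLite luciferase luminescence after 15 min room-temperature reagent incubation; Evaluation: % luminescence enhancement versus blank-corrected plate control mean; Benchmarks: plate controls and plate blanks.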
HSF-1 act: HSF-1 activators, primary screen, NIH3T3-HGL cells, MG132 stress, luminescence, single point | NIH3T3-HGL HSF-1 luciferase reporter, 8 h; 100% = twice DMSO control signal | activation, % at 9 µM | 300,000 compounds, 1.7% hits | AID 504408, 2011;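 active means mean replicate activation of at least 50% with a set share of replicates each reaching 50%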;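 further: 0% = median of the neutral control wells and 100% = twice that signal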
HSV augment: enhancers of HSV replication in host cells, fold increase, host cell viability; HSV replication augmentation in cells; maximum fold increase; 220,000 compounds, 0.005% hits; AID 1956, 2009; in the data active means maximum fold increase above about 1.5; tested in PC3 cells
Rad51 HR inh: human RAD51 strand exchange inhibitors, primary screen, biochemical, fluorescence. DNA repair protein RAD51 homolog 1 (Homo sapiens), Q06609. hRad51 DNA strand exchange, fluorescence dequenching. inhibition, % at 10 µM. 200,000 compounds, 0.085% hits;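 active means inhibition above 40% at the single screening dose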;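 further: 0% = DMSO control wells and 100% = blanks with heterologous ssDNA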
Target sequence (Q06609 whole entry, looked up): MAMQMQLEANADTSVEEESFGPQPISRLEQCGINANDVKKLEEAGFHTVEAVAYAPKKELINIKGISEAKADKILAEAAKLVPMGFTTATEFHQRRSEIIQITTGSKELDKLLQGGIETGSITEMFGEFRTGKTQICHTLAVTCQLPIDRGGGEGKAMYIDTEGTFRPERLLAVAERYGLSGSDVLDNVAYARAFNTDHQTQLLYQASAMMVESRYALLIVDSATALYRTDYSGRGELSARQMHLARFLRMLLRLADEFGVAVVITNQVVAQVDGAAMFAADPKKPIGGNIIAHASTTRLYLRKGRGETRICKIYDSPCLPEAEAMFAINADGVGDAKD
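Material: hRad51 filaments on single-stranded DNA; Reagent: Donor/quencher-labelled 47-bp dsDNA substrate; Compound: 10 µM final, single point; Schedule: 37 °C 15-min filament assembly, 30-min compound preincubation, 15-min exchange; Technique: FRET fluorescence, excitation 485 nm, emission 520 nm; Benchmarks: control wells and blank wells on each plate.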
* hit, by the source's call; i = inactive; . = not tested or not shown. An excerpt weighted towards active compounds, which were near 2.6% of everything screened.

SMILES | HSF1 inhib | Hsp70 act | Mdm2 ligase inh | HSF-1 act | HSV augment | Rad51 HR inh
CCOC(=O)c1ccc(Oc2nc(NC)nc(Nc3ccccc3)n2)cc1 | -56.5* | -0.3 | -5.0 | -67.7 | i | -4.8
NC(=O)CC(NC(=O)c1ccccc1)c1ccc(NC2CCCCCCC2)c([N+](=O)[O-])c1 (configuration not stated) | 10.8 | . | . | 3.9 | . | .
O=C(NCCc1ccccc1)C(=O)c1cn(CC(=O)N2CCCC2)c2ccccc12 | 17.8 | . | . | 52.4* | . | .
COc1ccc(-c2cc(C(=O)N/N=C(\C)c3cccnc3)c3ccccc3n2)c(OC)c1 | -2.2 | . | . | 2.5 | . | .
CCN(C(=O)COC(=O)c1c2c(nc3ccccc13)/C(=C/c1ccccc1)CC(C)C2)C1CCS(=O)(=O)C1 (configuration not stated) | 49.5 | -0.2 | 6.4 | 83.9* | i | 0.8
CCc1ccc(-c2nc(CSCC(=O)NC3CC3)c(C)o2)cc1 | -71.1* | . | . | -77.5 | . | .
O=C(Nc1cc2c3c(c1)CC(=O)N3CCC2)c1c(F)cccc1F | -0.3 | . | . | 5.7 | . | .
CCOc1ccc(NC(=O)C(CC(=O)O)Cc2ccc(C)cc2)cc1 (configuration not stated) | -3.8 | . | . | 10.6 | . | .
Nc1nnc(SCc2ccc([N+](=O)[O-])cc2)s1 | 6.2 | -0.1 | -10.5 | 17.4 | i | 38.0
O=C(Nc1c(C(=O)c2ccccc2)oc2ccccc12)c1cc(-c2ccccc2O)n[nH]1 | 25.2 | -0.2 | -6.3 | 65.7* | i | .
CCC(C)[C@H](Nc1nc(-c2ccccc2)nc2c1oc1ccccc12)C(=O)O (some centres not stated) | -3.0 | -0.1 | -8.2 | -25.6 | i | -7.0
CN(C)/N=C/C=C1\CC/C(=C\c2ccc(Br)cc2)C1=O | -0.6 | -0.2 | . | -0.3 | . | .
COc1cccc(NC(=O)CN2C(=O)COc3ccc(S(=O)(=O)N4CCC(C)CC4)cc32)c1 | 53.4 | . | . | 86.4* | . | .
O=C(CSc1nc2ncccc2[nH]1)c1ccc(F)cc1 | 10.4 | -0.4 | -9.8 | -3.7 | i | 2.6
CCC(=O)N1CCC2(CC1)Oc1ccc(F)cc1C(=O)C21CC(c2ccccc2)=NO1 (configuration not stated) | 1.1 | . | -4.5 | -15.6 | i | 2.0
COCCn1c(SCC(=O)c2cc(C)n(C)c2C)nc2ccccc2c1=O | -72.3* | 0.1 | -8.5 | -77.2 | i | 12.8
Cn1cc([N+](=O)[O-])c(C(=O)Nc2nc(-c3ccc(Cl)cc3)cs2)n1 | 102.0 | 0.9 | -9.0 | 140.5* | i | 21.8
O=C(Nc1cccc(Cl)c1Cl)C1CCCO1 (configuration not stated) | -8.0 | . | . | 0.4 | . | .
COc1ccc(NC(=O)CCc2nnc3ccc(NCc4ccc5c(c4)OCO5)nn23)cc1 | 23.3 | . | . | 66.3* | . | .
CSCCC(NC(=O)c1ccccc1Br)C(=O)NCC(c1ccco1)N1CCCCC1 (configuration not stated) | 2.0 | . | . | 1.0 | . | .
CCOC(=O)c1sc(NC(=O)CCN2CCC(C)CC2)c(C(=O)OCC)c1C | 191.2 | 0.5 | -5.3 | 232.7* | i | 2.7
CCOc1ccc(/C=C2/SC(=S)N(CCC(=O)Nc3ccc(C(=O)O)cc3)C2=O)cc1 | -0.7 | . | . | 3.7 | . | .
O=C(NCc1ccccc1Cl)c1cc([N+](=O)[O-])ccc1Cl | 7.6 | -0.1 | -8.0 | 5.7 | i | .
S=C(Nc1ccc(-c2nc3ccccc3[nH]2)cc1)Nc1cccnc1 | 20.7 | . | . | 59.3* | . | .
CCOC(=O)CN1CCC(c2cc(-c3ccc(Cl)cc3)n[nH]2)CC1 | 8.5 | . | . | 51.7* | . | .
CC(NC(=O)c1ccc(C(C)(C)C)cc1)C(c1cccs1)N1CCOCC1 (configuration not stated) | 26.0 | . | . | 69.1* | . | .
C=CCNc1nnnc2c1sc1nc(N3CCOCC3)c3c(c12)CCCC3 | -68.4* | . | -3.3 | -74.5 | i | 23.2
COc1ccc(N=Cc2nc(-c3ccco3)oc2O)cc1 | 26.1 | 0.4 | -12.3 | 37.8 | i | 3.4
